{"data": "Assay results from different studies", "observed": "cell growth or viability", "note": "Protocols differ between the studies behind these lines."}
{"SMILES": "Cc1ccc(S(=O)(=O)n2cc(CNc3ccc(C(=O)NO)cc3)c3ccccc32)cc1", "cell line": "LLC-PK1", "time": "48 h", "IC50": "9.99 µM"}
{"SMILES": "CCOc1ccc(C=Nn2c(-c3ccccc3)nc3ccc(Cl)cc3c2=O)cc1O", "cell line": "LLC-PK1", "technique": "MTT", "time": "72 h", "IC50": "342 µM"}
{"SMILES": "CC(C)(C)c1cnc(CSc2cnc(NC(=O)C3CCN(C(=O)CCCCCCCN4Cc5cc6c(cc5C4)C(=O)N(C4CCC(=O)NC4=O)C6=O)CC3)s2)o1 (centres unmarked)", "cell line": "SK-UT-1", "technique": "MTT", "IC50": "0.106 µM"}
{"SMILES": "COc1cccc2c1C(=O)c1c(O)c3c(c(O)c1C2=O)C[C@@](O)(C(=O)CO)C[C@@H]3O[C@H]1C[C@H](N)[C@H](O)[C@H](C)O1", "cell line": "LLC-PK1", "time": "48 h", "IC50": "2.34 µM"}
{"SMILES": "O=c1c2cc(Cl)ccc2nc(-c2ccccc2)n1N=Cc1ccc(F)cc1", "cell line": "LLC-PK1", "technique": "MTT", "time": "72 h", "IC50": "86.7 µM"}
{"SMILES": "O=C(CCSSc1ccccc1/C=N/NC(=O)c1ccccc1)OC[C@H]1OC(O)[C@H](O)[C@@H](O)[C@@H]1O (some centres unmarked)", "cell line": "A2780", "technique": "MTT", "IC50": "23 µM"}
{"SMILES": "NS(=O)(=O)c1ccc(-n2nc(C(=O)NN=Cc3cccnc3)cc2-c2ccccc2)cc1", "cell line": "HT-29", "technique": "fluorescence", "time": "48 h", "IC50": "32.3 µM"}
{"SMILES": "Cc1ccc(S(=O)(=O)n2cc(CN3CCN(c4ccc(C(=O)NO)cc4)CC3)c3ccccc32)cc1", "cell line": "LLC-PK1", "time": "48 h", "IC50": "8.82 µM"}
{"SMILES": "COc1ccc(C=Nn2c(-c3ccccc3)nc3ccc(Cl)cc3c2=O)cc1OC", "cell line": "LLC-PK1", "technique": "MTT", "time": "72 h", "IC50": "462 µM"}
{"SMILES": "NS(=O)(=O)c1ccc(-n2nc(C(=O)NN=Cc3ccccc3O)cc2-c2ccccc2)cc1", "cell line": "HT-29", "technique": "fluorescence", "time": "48 h", "IC50": "20 µM"}
{"SMILES": "CN1CCC(NC2CCc3[nH]c4c(C(N)=O)ccc(-c5ccccc5Cl)c4c3C2)CC1 (centres unmarked)", "cell line": "SU-DHL-4", "time": "96 h", "IC50": "0.0223 µM"}
{"SMILES": "CC(=O)O[C@H]1C(=O)[C@@]2(C)[C@H]([C@H](OC(=O)c3ccccc3)[C@]3(O)C[C@H](OC(=O)[C@H](O)[C@@H](NC(=O)c4ccccc4)c4ccccc4)C(C)=C1C3(C)C)[C@]1(OC(C)=O)CO[C@@H]1C[C@@H]2O", "cell line": "LLC-PK1", "technique": "MTT", "time": "72 h", "IC50": "1.31 µM"}
{"SMILES": "COc1ccc(C=NNC(=O)c2cc(-c3ccccc3)n(-c3ccc(S(N)(=O)=O)cc3)n2)cc1OC", "cell line": "HT-29", "technique": "fluorescence", "time": "48 h", "IC50": "25.8 µM"}
{"SMILES": "O=c1c2cc(Cl)ccc2nc(-c2ccccc2)n1N=Cc1ccco1", "cell line": "LLC-PK1", "technique": "MTT", "time": "72 h", "IC50": "154 µM"}
{"SMILES": "COc1cc(C=NNC(=O)c2cc(-c3ccccc3)n(-c3ccc(S(N)(=O)=O)cc3)n2)cc(OC)c1OC", "cell line": "HT-29", "technique": "fluorescence", "time": "48 h", "IC50": "26.3 µM"}
{"SMILES": "Nc1cccc2c1C(=O)N(C1CCC(=O)NC1=O)C2=O (centres unmarked)", "cell line": "SU-DHL-4", "technique": "CCK-8", "time": "7 days", "IC50": "> 20 µM"}
{"SMILES": "CC(=NNC(=O)c1cc(-c2ccccc2)n(-c2ccc(S(N)(=O)=O)cc2)n1)c1ccc(Br)cc1", "cell line": "HT-29", "technique": "fluorescence", "time": "48 h", "IC50": "37.2 µM"}
{"SMILES": "COc1cccc(-c2cc(NCc3ccc4c(c3)OCO4)nc(N)n2)c1", "cell line": "A2780", "time": "72 h", "IC50": "0.0901 µM"}
{"SMILES": "NS(=O)(=O)c1ccc(-n2nc(-c3nnc(S)o3)cc2-c2ccccc2)cc1", "cell line": "HT-29", "technique": "fluorescence", "time": "48 h", "IC50": "39.4 µM"}
{"SMILES": "O=c1c2cc(Cl)ccc2nc(-c2ccccc2)n1N=Cc1ccccc1O", "cell line": "LLC-PK1", "technique": "MTT", "time": "72 h", "IC50": "75.7 µM"}
